The values below come from ChEMBL document CHEMBL4043075, “Development of Fluorinated Analogues of Perhexiline with Improved Pharmacokinetic Properties and Retained Efficacy” (J Med Chem, 2017).

Some results are limits rather than exact numbers.

A short description of data set [1]: Stability of the compound in pH 7.4 PBS buffer at 37 degC after 1 hr. Format: physicochemical. The conditions noted are these: pH 7.4, 1 h. The procedure, abridged:
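Compound incubated 1 h in pH 7.4 PBS at 37 °C, then checked for decomposition.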

Data set [2] can be described thus: Half life in Sprague-Dawley rat liver microsomes at 3 uM up to 45 mins in presence of NADPH by LC-MS/MS analysis. It is filed as ADME, microsome. On the technique in general: Microsomes from liver hold many membrane-bound enzymes, among them those of drug oxidation.
Data set [3] is described as follows: Half life in human liver microsomes at 3 uM up to 45 mins in presence of NADPH by LC-MS/MS analysis. It is filed as ADME, microsome.
For data set [4], the target named is T1, Carnitine O-palmitoyltransferase 1, muscle isoform (Rattus norvegicus, UniProt Q63704).
T1 sequence (Q63704 whole entry): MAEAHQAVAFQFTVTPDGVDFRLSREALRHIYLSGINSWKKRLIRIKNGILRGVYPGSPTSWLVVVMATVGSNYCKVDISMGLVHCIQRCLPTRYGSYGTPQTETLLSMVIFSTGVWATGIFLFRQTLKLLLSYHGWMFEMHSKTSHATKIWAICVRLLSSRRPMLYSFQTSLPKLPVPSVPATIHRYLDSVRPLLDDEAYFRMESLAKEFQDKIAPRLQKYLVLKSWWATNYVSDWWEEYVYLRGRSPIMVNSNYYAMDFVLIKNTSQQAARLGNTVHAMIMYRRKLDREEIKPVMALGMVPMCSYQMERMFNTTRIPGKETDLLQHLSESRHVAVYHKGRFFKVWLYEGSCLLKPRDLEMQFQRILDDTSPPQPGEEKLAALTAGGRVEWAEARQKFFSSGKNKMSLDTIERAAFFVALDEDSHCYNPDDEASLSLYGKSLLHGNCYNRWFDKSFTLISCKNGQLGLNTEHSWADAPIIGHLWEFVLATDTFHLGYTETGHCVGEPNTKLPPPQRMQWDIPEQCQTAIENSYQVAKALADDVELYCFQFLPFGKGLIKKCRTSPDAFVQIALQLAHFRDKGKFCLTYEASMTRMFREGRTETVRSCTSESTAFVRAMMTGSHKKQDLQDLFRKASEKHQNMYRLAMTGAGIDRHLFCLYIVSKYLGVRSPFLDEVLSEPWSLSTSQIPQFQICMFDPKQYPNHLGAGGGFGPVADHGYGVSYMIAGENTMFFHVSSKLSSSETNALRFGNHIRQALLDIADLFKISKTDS
The experiment in a line: Inhibition of Wistar rat heart mitochondrial CPT-1 assessed as reduction in conversion of palmitoyl CoA and L-carnitine into palmitoylcarnitine preincubated for 3 mins followed by L-carnitine and palmitoyl CoA addition measured for 3.5 mins by spectrophotometric analysis.

Data set [5] can be described thus: Ratio of drug level in myocardium to plasma in Sprague-Dawley rat at 10 mg/kg, po administered via gavage every 24 hrs measured at 1 hr post dose by LC-MS/MS analysis. Format: ADME, organism-based. The conditions noted are these: myocardium and plasma. The procedure, abridged:
(§1)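 Male Sprague-Dawley rats, daily oral dosing at 10 mg/kg. Plasma sampled at 1, 2, 4, 8 and 24 h after dosing, n = 3 per timepoint. Myocardium measured at 1 and 8 h. Myocardium:plasma ratio taken from drug concentration.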

The nature of data set [6]: Plasma concentration in Sprague-Dawley rat at 10 mg/kg, po administered via gavage every 24 hrs measured at 4 hrs post last dose by LC-MS/MS analysis. Format: ADME, organism-based. Summed up:
as §1

Data set [7] can be described thus: Plasma concentration in Sprague-Dawley rat at 10 mg/kg, po administered via gavage every 24 hrs measured at 1 hr post dose by LC-MS/MS analysis. Format: ADME, organism-based. Summed up:
as §1

Data set [8] can be described thus: Plasma concentration in BALB/c mouse at 10 mg/kg, po administered via gavage every 24 hrs for 7 days measured 8 hrs post last dose by LC-MS/MS analysis. It is filed as ADME, organism-based. The procedure, abridged:
(§2)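 Male BALB/c mice, daily oral gavage at 10 mg/kg. Plasma and myocardium sampled 1, 4, 8 and 24 h after dosing, n = 3 per timepoint. […] Myocardium:plasma ratios taken from drug concentration or from AUC. Student's t-test used.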

Data set [9] in a line: Drug uptake in BALB/c mouse myocardium at 10 mg/kg, po administered via gavage every 24 hrs for 7 days measured 1 hr post last dose by LC-MS/MS analysis. Format: ADME, organism-based. The conditions noted are these: read-out: Drug uptake. Summed up: as §2
Data set [10] is described as follows: Ratio of AUC (0 to 24 hrs) in myocardium to plasma in BALB/c mouse at 10 mg/kg, po administered via gavage every 24 hrs for 7 days measured post last dose by LC-MS/MS analysis. The conditions noted are these: myocardium and plasma, read-out: Ratio AUC. It is filed as ADME, organism-based. The procedure, abridged: as §2
Data set [11] is described as follows: Ratio of drug level in myocardium to plasma in Sprague-Dawley rat at 10 mg/kg, po administered via gavage every 24 hrs measured at 8 hrs post dose by LC-MS/MS analysis. The conditions noted are these: myocardium and plasma. It is filed as ADME, organism-based. Summed up:
as §1

Data set [12] in a line: Ratio of drug level in myocardium to plasma in BALB/c mouse at 10 mg/kg, po administered via gavage every 24 hrs for 7 days measured 4 hrs post last dose by LC-MS/MS analysis. It is filed as ADME, organism-based. Particulars: myocardium and plasma. The procedure, abridged: as §2
Data set [13] is described as follows: Plasma concentration in Sprague-Dawley rat at 10 mg/kg, po administered via gavage every 24 hrs measured at 2 hrs post last dose by LC-MS/MS analysis. Format: ADME, organism-based. Summed up: as §1
Data set [14] is described as follows: Ratio of drug level in myocardium to plasma in BALB/c mouse at 10 mg/kg, po administered via gavage every 24 hrs for 7 days measured 8 hrs post last dose by LC-MS/MS analysis. It is filed as ADME, organism-based. Particulars: myocardium and plasma. The procedure, abridged: as §2
Data set [15] in a line: Plasma concentration in Sprague-Dawley rat at 10 mg/kg, po administered via gavage every 24 hrs measured at 8 hrs post last dose by LC-MS/MS analysis. Format: ADME, organism-based. Summed up: as §1
Data set [16] is described as follows: Drug uptake in BALB/c mouse myocardium at 10 mg/kg, po administered via gavage every 24 hrs for 7 days measured 8 hrs post last dose by LC-MS/MS analysis. The conditions noted are these: read-out: Drug uptake. Format: ADME, organism-based. The procedure, abridged: as §2
Data set [17] in a line: Plasma concentration in BALB/c mouse at 10 mg/kg, po administered via gavage every 24 hrs for 7 days measured 4 hrs post last dose by LC-MS/MS analysis. It is filed as ADME, organism-based. Summed up:
as §2

Data set [18] in a line: Drug uptake in Sprague-Dawley rat myocardium at 10 mg/kg, po administered via gavage every 24 hrs measured at 1 hr post last dose by LC-MS/MS analysis. Format: ADME, organism-based. Particulars: read-out: Drug uptake. The procedure, abridged:
as §1

Data set [19] can be described thus: Plasma concentration in BALB/c mouse at 10 mg/kg, po administered via gavage every 24 hrs for 7 days measured at 1 hr post last dose by LC-MS/MS analysis. It is filed as ADME, organism-based. The procedure, abridged: as §2
Data set [20] in a line: Ratio of drug level in myocardium to plasma in BALB/c mouse at 10 mg/kg, po administered via gavage every 24 hrs for 7 days measured 1 hr post last dose by LC-MS/MS analysis. Format: ADME, organism-based. The conditions noted are these: myocardium and plasma. Summed up:
as §2

A short description of data set [21]: AUC (0 to 24 hrs) in BALB/c mouse plasma at 10 mg/kg, po administered via gavage every 24 hrs for 7 days measured post last dose by LC-MS/MS analysis. It is filed as ADME, organism-based. Details: dose 10 mg/kg, time < 24 hr, route oral. Summed up:
as §2

Data set [22] relates to Heart. The experiment in a line: Cardioprotective activity in Langendorff perfused C57BL/6 mouse heart assessed as increase in cardiac contractility at 2 uM perfused for 30 mins in presence of high fat relative to control. Format: functional. The procedure, abridged:
(§3)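 Isolated C57BL/6 hearts (25-30 g) retrogradely perfused at constant 80 mmHg, 37 °C, 95% O2/5% CO2, with modified Krebs containing 1.2 mM sodium palmitate conjugated to 3% BSA. After 10 min stabilisation, 30 min perfusion with control buffer or compound at 2 or 10 µM. LVdP/dt max and min derived from LV pressure over 40 min; mean ± SEM, n = 12-19, 1-way ANOVA with Bonferroni.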

Data set [23] is described as follows: Drug uptake in Sprague-Dawley rat myocardium at 10 mg/kg, po administered via gavage every 24 hrs measured at 8 hrs post last dose by LC-MS/MS analysis. Format: ADME, organism-based. The conditions noted are these: read-out: Drug uptake. Summed up:
as §1

Another data set has as its target CYP2D6 (Homo sapiens, UniProt P10635). The experiment in a line: Drug metabolism assessed as human CYP2D6-mediated compound degradation by measuring half life at 5 uM up to 45 mins in presence of NADPH by LC-MS/MS analysis. It is filed as ADME.
Data set [24] is described as follows: AUC (0 to 24 hrs) in BALB/c mouse myocardium at 10 mg/kg, po administered via gavage every 24 hrs for 7 days measured post last dose by LC-MS/MS analysis. Format: ADME, organism-based. Details: time < 24 hr, dose 10 mg/kg, route oral. The procedure, abridged: as §2
The nature of data set [25]: Drug uptake in BALB/c mouse myocardium at 10 mg/kg, po administered via gavage every 24 hrs for 7 days measured 4 hrs post last dose by LC-MS/MS analysis. Format: ADME, organism-based. The conditions noted are these: read-out: Drug uptake. The procedure, abridged:
as §2

The subject of data set [26] is Heart. The experiment in a line: Cardioprotective activity in Langendorff perfused C57BL/6 mouse heart assessed as increase in cardiac relaxation at 2 uM perfused for 30 mins in presence of high fat relative to control. Format: functional. Summed up:
as §3

Chain of CYP2D6 (P10635 whole entry): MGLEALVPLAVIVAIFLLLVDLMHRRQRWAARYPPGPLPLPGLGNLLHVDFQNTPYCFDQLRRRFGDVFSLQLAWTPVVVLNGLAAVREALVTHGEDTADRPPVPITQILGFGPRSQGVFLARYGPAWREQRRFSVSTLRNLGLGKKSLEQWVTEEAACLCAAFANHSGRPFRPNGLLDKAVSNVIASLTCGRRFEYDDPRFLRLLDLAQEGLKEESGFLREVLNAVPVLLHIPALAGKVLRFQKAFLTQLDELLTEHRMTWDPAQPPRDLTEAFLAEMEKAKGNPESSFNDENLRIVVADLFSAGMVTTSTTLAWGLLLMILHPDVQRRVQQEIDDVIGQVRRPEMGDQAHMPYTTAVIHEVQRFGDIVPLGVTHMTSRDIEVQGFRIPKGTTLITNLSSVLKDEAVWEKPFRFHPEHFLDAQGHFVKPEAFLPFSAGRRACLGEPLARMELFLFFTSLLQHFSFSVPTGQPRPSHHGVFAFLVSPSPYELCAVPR

One may read the half-life as the time in which the quantity being followed falls by half. With `C1CCC(CC(C2CCCC2)C2CC2)NC1` (stereo unspecified), the Stability result in data set [1] was “Stable”. Further, the half-life at 3 µM stood at 3 min in data set [2] and 27 min in data set [3].

What is called IC50 is the concentration at which inhibition is half-maximal. As for `C1CCC(C(C[C@@H]2CCCCN2)C2CCCCC2)CC1`, the half-life at 3 µM in data set [2] was 11 min; in data set [3] it was 65 min. The IC50 in data set [4] is 14 µM.

As to `CC1(C)CCC(C(CC2CCCCN2)C2CCCCC2)CC1` (stereo unspecified), the Stability result in [1] was “Stable”. The half-life at 3 µM was determined as 20 min in data set [2] and 77 min in data set [3].

On to `CC(C)(COP(=O)(O)OP(=O)(O)OC[C@H]1O[C@@H](n2cnc3c(N)ncnc32)[C@H](O)[C@@H]1OP(=O)(O)O)[C@@H](O)C(=O)NCCC(=O)NCCSC(=O)CC(=O)O` [MALONYL-COENZYME A], for which, in data set [4], the IC50 stood at 1.2 µM.

Consider `C1CCC(CC(C2CCCC2)C2CCCC2)NC1` (stereo unspecified), for which, in data set [1], the Stability result is “Stable”. The results for the half-life at 3 µM in data set [2] and in data set [3] were 14 min and 50 min, respectively. Also, the IC50 in data set [4] worked out at 19 µM.

Regarding `FC1(F)CCCC(C(CC2CCCCN2)C2CCCCC2)C1` (stereo unspecified), in data set [1], the Stability entry is “Stable”. Further, the values for the half-life at 3 µM in [2] and in data set [3] were 35 min and over 150 min, respectively. Further, the IC50 in data set [4] is 215 µM.

A word on the AUC: it is concentration integrated over time. Read a high AUC as more exposure. Turning to `C1CCC(C(CC2CCCCN2)C2CCCCC2)CC1` (racemic) [PERHEXILINE], the results for the Kp at 1 h in data set [5] and in data set [20] were 19 and 5.7, respectively. Further, the concentration at 4 h in data set [6] came to 97.4 ng/mL; in data set [17], 28.3 ng/mL; in [25], 126 ng/mL. Moreover, the concentration at 1 h in [7] stood at 99.9 ng/mL; in data set [9], 664 ng/mL; in [18], 1900 ng/mL; in data set [19], 116 ng/mL. In addition, the concentration at 8 h amounted to 6 ng/mL in [8], 31.4 ng/mL in [15], 29.2 ng/mL in data set [16] and 361 ng/mL in data set [23]. For the same compound, the Kp in data set [10] is 2.4. In addition, the Kp at 8 h in data set [11] is 11.5; in [14], 4.8. The Kp at 4 h in data set [12] worked out at 4.9. Also, the concentration at 2 h in data set [13] was 113 ng/mL. For the same compound, the values for the half-life at 3 µM in data set [2] and in [3] were 21 min and 100 min, respectively. In addition, in [4], the IC50 stood at 11 µM. In addition, the AUC at 24 h in data set [21] stood at 876 ng·h/mL; in [24], 2110 ng·h/mL. Moreover, the figures for the “fold change (FC)” value in the data set on Heart [22] and with Heart [26] were 2.1 and 3.2, respectively. In addition, at CYP2D6, the half-life at 5 µM is 14 min.

`c1ccc(C(CC2CCCCN2)C2CCCCC2)cc1` (stereo unspecified): in data set [1], the Stability entry is listed as “Stable”. The half-life at 3 µM in data set [2] is 4 min; in data set [3] it was 56 min.

For `FC1CCC(C(CC2CCCCN2)C2CCC(F)CC2)CC1` (stereo unspecified), the Stability result in [1] is on record as “Unstable”.

With `C1CCC(C(CC2CCCCN2)C2CCCCC2)CC1.O=C(O)/C=C\C(=O)O` (stereo unspecified) [PERHEXILINE MALEATE], the half-life at 3 µM in data set [2] turned out to be 10 min; in data set [3], 98 min. Further, the IC50 in data set [4] is 32 µM.
